Data from paper PMC11068032 (Journal of medicinal chemistry, 2023).

Assays:
U87 xenograft tumor = U87 xenograft tumor model in nude mice; type: in vivo
Method in brief: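 Nude mice (5–6 weeks) received U87 cells (5 × 10^6 in PBS) subcutaneously into both flanks; n = 4/group, 8 tumors/group. At about 50 mm3, mice got vehicle (DMSO) or test compound 20 mg/kg in PBS IP three times weekly for 14 days. Calipers three times weekly, V = 2/3 d1 × d2², body weight recorded. At end: CO2 euthanasia, tumors weighed, two tumors per mouse pooled and homogenized in RIPA for AR blotting.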

Maximum-tolerated dose = type: in vivo; conditions: 100 mg/kg per day IP for 10 days
Method in brief: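 Twelve C57BL/6 mice randomised into three groups (vehicle DMSO, or test compound in PBS), dosed IP daily and euthanised after 10 days. Body weight recorded daily. Nonfasted cardiac blood drawn immediately after euthanasia for automated haematology analysis. Heart, liver, spleen, lung and kidney rinsed in PBS, formalin-fixed, ethanol-dehydrated, xylene-cleared, paraffin-embedded and H&E-stained.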

AR in T98G cells = test: AR immunofluorescence assay in T98G cells; type: cell-based, human; conditions: 50 nM, 12 h, compared to the control
Method in brief: (§1)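 Cells were grown on coverslips for 24 h, then given test compound at 50 nM for 12 h. Fixed in 4% paraformaldehyde (10 min), permeabilized with 0.1% Triton X-100 (10 min) and blocked in 1% BSA (30 min). Anti-AR primary 1 h, fluorescent secondary 1 h, nuclei stained with DAPI 1 µg/mL for 10 min, then imaged by fluorescence microscopy.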

AR-V7 in T98G cells = test: Mutated AR; type: cell-based, human; conditions: Western blotting
Method in brief: (§2)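 Cells in 6-well plates treated with test compound or DMSO (T98G screens at 100 or 50 nM for 12 h). Lysed in RIPA with protease inhibitors (10 min on ice), spun at 10,000g for 10 min, protein by BCA. 50 µg resolved on 10% SDS-PAGE, transferred to PVDF, blocked 2 h in 5% milk/TBS-T. Anti-AR or anti-AR-V7 primary overnight at 4 °C, secondary 60 min at RT, chemiluminescence. Band gray values quantified.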

[1] = target: T1, α-crystallin (chaperone function domain of HSP27) (Bos taurus, UniProt P02470+P02510); test: HSP27 chaperone activity assay; type: biochemical
T1 sequence (P02470 1-173): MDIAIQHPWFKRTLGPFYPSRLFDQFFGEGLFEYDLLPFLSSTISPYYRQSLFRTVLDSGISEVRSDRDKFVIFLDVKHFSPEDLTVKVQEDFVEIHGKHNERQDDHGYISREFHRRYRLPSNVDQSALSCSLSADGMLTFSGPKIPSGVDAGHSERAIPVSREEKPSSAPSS
T1 sequence (P02510 1-175): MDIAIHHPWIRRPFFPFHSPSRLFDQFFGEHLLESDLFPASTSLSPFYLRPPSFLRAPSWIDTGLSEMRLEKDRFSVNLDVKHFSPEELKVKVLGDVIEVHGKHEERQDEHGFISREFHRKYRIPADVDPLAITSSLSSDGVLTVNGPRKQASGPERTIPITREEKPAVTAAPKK
Method in brief: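 Chaperone assay: insulin (from 1 mg/mL stock) with α-crystallin, the HSP27 chaperone domain (from 5 mg/mL stock), and test compound in PBS. Preincubated 5 min at 37 °C, then aggregation started with DTT (from 1 M stock). A400 read every 3 min for up to 2 h. Controls were insulin with or without α-crystallin in 0.1% DMSO. Three independent experiments, each in triplicate; mean curves.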

[2] = test system: AR protein level in T98G cells; test: AR downregulation in T98G cells by Western blotting; type: cell-based, human
Method in brief: as §2

AR in U87 cells = test: AR immunofluorescence assay in U87 cells; type: cell-based, human; conditions: 50 nM, 12 h, compared to the control
Method in brief: as §1

[3] = test system: AR protein level in U87 cells; test: AR downregulation in U87 cells by Western blotting; type: cell-based, human; conditions: 25, 50, and 100 nM
Method in brief: as §2

[4] = cited from earlier work

| Compound | nude mice body weight (U87 xenograft tumor; 20 mg/kg IP every other day, 2 weeks) | tumor size (U87 xenograft tumor; 20 mg/kg IP every other day, 2 weeks, vs control) | tumor weight (U87 xenograft tumor; 20 mg/kg IP every other day, end of experiment, vs control) | AR protein level in tumors (U87 xenograft tumor; 20 mg/kg IP, Western blotting of tumor lysates, vs control) | condition observation (signs of toxicity such as dehydration, acute pain, or distress) (Maximum-tolerated dose) | body weight growth rate (Maximum-tolerated dose; vs control group) | hematology, profile of the blood (Maximum-tolerated dose; vs control group) | tissue staining (H&E) of kidney, spleen, lung, liver, and heart (Maximum-tolerated dose; vs control group) | fluorescence intensities of AR (AR in T98G cells) | mutated AR (AR-V7) level (AR-V7 in T98G cells) | inhibition of in vitro chaperone function of HSP27 ([1]; 10 μM (Figure 3), α-crystallin present) | interference with DTT-induced insulin aggregation ([1]; without chaperone protein, 10 μM or below) | AR downregulation activity at 50 nM ([2]; 50 nM, 12 h) | AR downregulation activity at 100 nM ([2]; 100 nM, 12 h) | AR protein level ([2]; 25, 50, and 100 nM) | fluorescence intensities of AR (AR in U87 cells) | AR protein level [3] | AUC in brain tissue as share of the AUC in plasma [4] | half-life [4] |
| --- | --- | --- | --- | --- | --- | --- | --- | --- | --- | --- | --- | --- | --- | --- | --- | --- | --- | --- | --- |
| COc1ccc(OC)c(COc2cc(NC(=O)c3ccc4ccccc4c3)ccc2NS(C)(=O)=O)c1 [Compound 26, N-(3-((2,5-Dimethoxybenzyl)oxy)-4-(methylsulfonamido)phenyl)-2-naphthamide] | not affected | significantly decreased | significantly decrease | significantly decreased | do not show any sign of toxicity | no growth rate difference | no change | no substantial histological abnormalities | decreased | downregulate | significantly inhibit | do not interfere | potent AR downregulation activity | significant AR downregulation activity | significantly downregulate | decreased | significantly downregulate |  |  |
| COc1ccc(C(=O)Nc2ccc(NS(C)(=O)=O)c(OCc3cc(OC)ccc3OC)c2)cc1 [Compound I, N-(3-((2,5-dimethoxybenzyl)oxy)-4-(methylsulfonamido)phenyl)-4-methoxybenzamide] |  |  |  |  |  |  |  |  |  |  |  |  |  |  |  |  |  | about 2% | about 1.5 h |
